The nature of experiment [1]: inhibitors of TNFa-induced NFkB p65 translocation, primary screen, imaging, HUVEC, MLSMR starter and 10KST1 sets (AID 438;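 active = inhibition above 20% together with a positive visual image hit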;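 note: compound added about 3h40 before a 20 min TNFalpha stimulation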;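 for inhibition: signal is the nuclear over cytoplasmic p65 intensity ratio per well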). The conditions noted are these: HUVEC TNFa-induced p65 nuclear translocation; cell count: measured here: nuclei count (cytotoxicity indicator), at 2.08 µM; inhibition: at 2 µM, stronger effect = higher value, 0% TNFa-plus-vehicle, 100% no-TNFa wells.
A short description of experiment [2]: inhibitors of mutant huntingtin aggregation, primary screen, imaging, exon1htt(103Q)mCFP cells, high-content imaging (AID 483;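 active = visual image review flags a hit and inhibition of aggregation exceeds 20%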;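 note: compound exposure lasted 3 days before fixation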;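 for nuclei count: percent of the per-plate median nuclei count of sample wells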). Conditions: exon1htt(103Q)mCFP cell line, aggregate imaging, at 2 µM; inhibition of aggregation: stronger effect = higher value; nuclei count: measured here: cell count, toxicity.
Experiment [3] is described as follows: inhibitors of E-selectin induction by TNFa, primary screen, imaging, HUVEC, immunofluorescence, MLSMR starter and 10KST1 sets (AID 487;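 active = visually confirmed hit in the image check and inhibition above 20%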;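 for inhibition: signal is fraction of cell area covered by stained E-selectin grains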;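 for nuclei count: 100% = median nuclei count of all wells on the same plate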). The conditions noted are these: HUVEC TNFalpha-induced E-selectin immunofluorescence imaging, at 2 µM; inhibition: stronger effect = higher value; nuclei count: measured here: cell number, toxicity.
Experiment [4] deals with Voltage-gated potassium channel subunit beta-2 (Rattus norvegicus) (UniProt P62483). The experiment can be described thus: KvBeta enzyme negative modulators, primary screen, biochemical, NADPH fluorescence (AID 622;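 active = fluorescence slope higher than the sample average by over 3 SD, cut at about -0.22 in these data, passing the limit was not always enough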;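 note: slope of raw intensity against log time taken from 70 to 1610 s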). The conditions noted are these: recombinant KvBeta, 4-cyanobenzaldehyde reduction, at 10 µM, stronger effect = higher value.
For experiment [5] the target is unchanged. The experiment is described as follows: KvBeta positive modulators, primary screen, biochemical, NADPH fluorescence (AID 623;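 active = NADPH fluorescence slope more negative than the mean of all samples by about 3 SD, 99.7% confidence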;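 note: fluorescence intensity change per second fitted from 20 to 320 s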). Conditions: Recombinant KvBeta, NADPH fluorescence decrease slope, 10 min; at 10 µM; stronger effect = lower value.
For experiment [6], the target named is Muscarinic acetylcholine receptor M4 (Homo sapiens) (UniProt P08173). The experiment is described as follows: compounds altering M4/GIRK thallium flux, either direction, primary screen, M4 allosteric agonist project, cell-based, HEK293 M4/GIRK, BTC-AM (AID 625;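 active = fluorescence slope after compound addition differing from the mean of all tested samples at 99.7% confidence, mostly higher but some lower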;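 note: thallium influx through GIRK channels coupled to M4 in HEK293 cells with BTC-AM dye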). The conditions noted are these: at 10 µM, actives lie on both sides. The gist of the method:
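Material: HEK293 cells with M4 receptor and GIRK channels; Times: cells overnight at 37 °C, BTC-AM loading 1 h, reads 2 min total; Technique: kinetic BTC-AM fluorescence sampled at 1 Hz, 10 s pre-addition baseline; Read-out basis: slope over 15–24 s of trace normalized to starting intensity; Controls: carbachol positive, DMSO negative.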

A short description of experiment [7]: inhibitors of Sendai virus-induced IRF3 signaling, primary screen, TLR/RLR signaling modifier project, cell-based, Sendai virus stimulus, luciferase, 10K MLSCN set (AID 602276).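 Note: firefly luciferase from ISG56 promoter only with Renilla not read in this screen; 0% = Sendai virus plus DMSO and 100% = medium plus DMSO without virus.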 The conditions noted are these: HEK293 RL24 IRF3 luciferase reporter, at 10 µM, stronger effect = higher value. For orientation: A reporter such as luciferase makes a cellular process visible.
A short description of experiment [8]: inhibitors of poly I:C-induced TLR3 signaling, primary screen, cell-based, poly I:C stimulus, luciferase, 10K MLSCN set (AID 602277;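 active = inhibition of the reporter signal at or above 50%; inactive = inhibition below 50%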). Conditions: HEK293-TLR3 RL24 IRF3 luciferase reporter, at 10 µM, stronger effect = higher value.

Activity calls are given as the source filed them.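 Rule for the calls, unless noted: active = inhibition at or above 50% at 10 µM; inactive = inhibition below 50%.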

Chain of Voltage-gated potassium channel subunit beta-2 (Rattus norvegicus) (P62483 whole entry, looked up): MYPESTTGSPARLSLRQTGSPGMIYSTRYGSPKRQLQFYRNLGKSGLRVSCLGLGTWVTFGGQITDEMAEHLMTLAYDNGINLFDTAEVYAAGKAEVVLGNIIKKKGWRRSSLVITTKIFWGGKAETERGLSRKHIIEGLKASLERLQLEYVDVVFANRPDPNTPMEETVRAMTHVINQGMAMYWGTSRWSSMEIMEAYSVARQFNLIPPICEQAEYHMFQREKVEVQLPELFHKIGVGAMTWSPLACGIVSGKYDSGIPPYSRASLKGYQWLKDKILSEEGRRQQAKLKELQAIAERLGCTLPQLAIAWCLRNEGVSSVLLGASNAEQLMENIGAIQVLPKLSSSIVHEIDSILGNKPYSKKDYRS
Chain of Muscarinic acetylcholine receptor M4 (Homo sapiens) (P08173 whole entry, looked up): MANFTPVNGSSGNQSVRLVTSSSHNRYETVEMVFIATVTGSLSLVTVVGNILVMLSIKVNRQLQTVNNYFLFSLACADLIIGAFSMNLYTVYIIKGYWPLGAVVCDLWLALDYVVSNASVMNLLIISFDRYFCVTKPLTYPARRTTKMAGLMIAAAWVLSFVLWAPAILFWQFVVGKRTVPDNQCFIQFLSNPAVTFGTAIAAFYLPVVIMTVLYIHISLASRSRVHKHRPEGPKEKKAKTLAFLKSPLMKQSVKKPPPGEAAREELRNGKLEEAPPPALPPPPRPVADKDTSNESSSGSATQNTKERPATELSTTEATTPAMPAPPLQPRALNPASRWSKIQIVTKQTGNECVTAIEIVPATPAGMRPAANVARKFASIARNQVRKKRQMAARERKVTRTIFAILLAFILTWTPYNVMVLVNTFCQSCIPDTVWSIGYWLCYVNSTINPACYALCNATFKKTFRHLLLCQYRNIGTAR

Usually inhibition stands for the drop in the measured response relative to a control, in per cent. Regarding `Cc1c(NC(=O)CN2c3cccc4cccc(c34)S2(=O)=O)c(=O)n(-c2ccccc2)n1C`, in experiment [1], the cell count worked out at 721. For the same molecule, the inhibition in experiment [1] was -7.1% (inactive); in experiment [3], -119% (inactive); in experiment [7], 8.89% (inactive); in experiment [8], 15.5% (inactive). Moreover, the inhibition of aggregation in experiment [2] is 1.4% (inactive). The nuclei count worked out at 103% in experiment [2] and 141% in experiment [3]. Also, the fluorescence slope in experiment [4] was -0.442 (inactive); in experiment [6], 0.00478 (inactive). Also, the NADPH fluorescence slope in experiment [5] is -2.5e-05 (inactive).
For the molecule `CCOC(=O)c1ccc(NC(=O)CSc2ncccn2)cc1`, in experiment [1], the cell count was determined as 366. Further, the inhibition in experiment [1] was 10.7% (inactive); in experiment [3], -62.8% (inactive); in experiment [7], -20.7% (inactive); in experiment [8], -63.9% (inactive). Further, in experiment [2], the inhibition of aggregation is -25% (inactive). Moreover, the nuclei count in experiment [2] amounted to 101%; in experiment [3], 100%. Also, the fluorescence slope in experiment [4] is -0.532 (inactive); in experiment [6], 0.0039 (inactive). Moreover, the NADPH fluorescence slope in experiment [5] was -0.000128 (inactive).
Consider `O=c1cc(-c2ccccc2)[nH]c2nc3ccccc3n12`, for which the cell count in experiment [1] came to 302. For the same molecule, the inhibition was -1.2% (inactive) in experiment [1], -4.8% (inactive) in experiment [3], 40.6% (inactive) in experiment [7] and 27% (inactive) in experiment [8]. Also, the inhibition of aggregation in experiment [2] was 15.1% (inactive). Further, the nuclei count in experiment [2] was found to be 99.6%; in experiment [3], 96.2%. In addition, the fluorescence slope in experiment [4] is -0.422 (inactive); in experiment [6] it was 0.00541 (inactive). Further, in experiment [5], the NADPH fluorescence slope was 2.4e-05 (inactive).
For the molecule `O=S(=O)(NC1=NCCC1)c1cccs1`, in experiment [1], the cell count was determined as 524. The inhibition is -7% (inactive) in experiment [1], 27.1% (inactive) in experiment [3], 8.22% (inactive) in experiment [7] and 5.63% (inactive) in experiment [8]. Further, the inhibition of aggregation in experiment [2] is 11% (inactive). Also, the nuclei count in experiment [2] worked out at 102%; in experiment [3], 103%. Also, the fluorescence slope in experiment [4] was -0.353 (inactive); in experiment [6] it was 0.00585 (inactive). In addition, the NADPH fluorescence slope in experiment [5] was -4.6e-05 (inactive).
Take `Cc1cc(C)c(C)c(S(=O)(=O)Nc2ccc(O)cc2)c1C`: in experiment [1], the cell count turned out to be 187. The inhibition is -8.6% (inactive) in experiment [1], -7.7% (inactive) in experiment [3], 10.8% (inactive) in experiment [7] and 18.5% (inactive) in experiment [8]. Further, in experiment [2], the inhibition of aggregation is 37.3% (active). The nuclei count in experiment [2] was 87.5%; in experiment [3] it was 74.8%. In addition, the fluorescence slope in experiment [4] is -0.539 (inactive); in experiment [6] it was 0.00478 (inactive). Moreover, the NADPH fluorescence slope in experiment [5] is -1.7e-05 (inactive).
As for `COc1cc2[nH]c(=O)n(CCCCCC(=O)N3CCN(c4ccccn4)CC3)c(=O)c2cc1OC`, the cell count in experiment [1] is 195. Further, the inhibition in experiment [1] is 17.8% (inactive); in experiment [3], 28.9% (inactive); in experiment [7], 19.6% (inactive); in experiment [8] it was -1.9% (inactive). For the same molecule, the inhibition of aggregation in experiment [2] was 6% (inactive). Further, the nuclei count in experiment [2] is 100%; in experiment [3], 92.1%. Moreover, the fluorescence slope was -0.216 (inactive) in experiment [4] and 0.00687 (inactive) in experiment [6]. Also, the NADPH fluorescence slope in experiment [5] was -2.4e-05 (inactive).
As to `CC12CN3CC(C)(CN(C1)C3c1ccc(Br)cc1)C2` (centres undefined), the cell count in experiment [1] is 565. The inhibition in experiment [1] is -1.2% (inactive); in experiment [3] it was -50.4% (inactive); in experiment [7], 13.8% (inactive); in experiment [8], 13.4% (inactive). In addition, the inhibition of aggregation in experiment [2] is 5.1% (inactive). Also, the nuclei count in experiment [2] was 97.5%; in experiment [3], 96.1%. In addition, the fluorescence slope is -0.607 (inactive) in experiment [4] and 0.00246 (inactive) in experiment [6]. For the same molecule, the NADPH fluorescence slope in experiment [5] is -4.3e-05 (inactive).
`c1ccc(-c2cn3cccnc3n2)cc1`: in experiment [1], the cell count came to 746. The inhibition in experiment [1] was -0.7% (inactive); in experiment [3], -66.8% (inactive); in experiment [7] it was -12.5% (inactive); in experiment [8] it was -40.2% (inactive). Moreover, the inhibition of aggregation in experiment [2] is 12.5% (inactive). The nuclei count in experiment [2] worked out at 92.7%; in experiment [3], 123%. Besides, the fluorescence slope in experiment [4] is -0.0209 (active); in experiment [6], 0.00503 (inactive). Also, the NADPH fluorescence slope in experiment [5] was -3.7e-06 (inactive).
As for `O=C(Nc1nc(-c2ccccc2)cs1)C1CCCCN1S(=O)(=O)c1ccccc1` (centres undefined), the cell count in experiment [1] came to 509. Moreover, the inhibition in experiment [1] was 6.9% (inactive); in experiment [3] it was -18.7% (inactive); in experiment [7], -0.318% (inactive); in experiment [8], 1.39% (inactive). In addition, the inhibition of aggregation in experiment [2] is -0.8% (inactive). Moreover, the nuclei count in experiment [2] is 101%; in experiment [3], 96.2%. The fluorescence slope is -0.659 (inactive) in experiment [4] and 0.00633 (inactive) in experiment [6]. Further, the NADPH fluorescence slope in experiment [5] is 1.4e-05 (inactive).
For `CC(=O)Nc1nc(-c2ccccc2)nc(C)c1C(C)=O`, the cell count in experiment [1] was 366. For the same molecule, the inhibition was 8% (inactive) in experiment [1], 32.4% (inactive) in experiment [3], -8.51% (inactive) in experiment [7] and 2.89% (inactive) in experiment [8]. In experiment [2], the inhibition of aggregation is 15% (inactive). Moreover, the nuclei count is 88.5% in experiment [2] and 87.6% in experiment [3]. In addition, the fluorescence slope was -0.572 (inactive) in experiment [4] and 0.0072 (inactive) in experiment [6]. For the same molecule, in experiment [5], the NADPH fluorescence slope is 2e-05 (inactive).
Turning to `O=C1CN(C(=O)CN2CCCC2)C(c2ccccc2)c2cc(Br)ccc2N1` (centres undefined), in experiment [1], the cell count came out at 393. Besides, the inhibition in experiment [1] was -1.2% (inactive); in experiment [3] it was -23.4% (inactive); in experiment [7], -0.203% (inactive); in experiment [8] it was 21.9% (inactive). In addition, in experiment [2], the inhibition of aggregation is -15.4% (inactive). Moreover, the nuclei count worked out at 83.1% in experiment [2] and 123% in experiment [3]. The fluorescence slope is -0.512 (inactive) in experiment [4] and 0.00427 (inactive) in experiment [6]. The NADPH fluorescence slope in experiment [5] was -6.6e-05 (inactive).
On to `COc1cc(CC(=O)NCc2ccc3c(c2)OCO3)cc(OC)c1OC`, for which the cell count in experiment [1] was 698. The inhibition in experiment [1] is -7.8% (inactive); in experiment [3] it was -43.8% (inactive); in experiment [7] it was 6.85% (inactive); in experiment [8], 10.7% (inactive). Moreover, the inhibition of aggregation in experiment [2] was -5.2% (inactive). Also, the nuclei count in experiment [2] came to 142%; in experiment [3], 124%. Besides, the fluorescence slope in experiment [4] is -0.519 (inactive); in experiment [6] it was 0.00565 (inactive). The NADPH fluorescence slope in experiment [5] was -0.000135 (inactive).
Consider `O=C(NCc1cccs1)C(Cc1ccccc1)NS(=O)(=O)c1cccs1` (centres undefined), for which the cell count in experiment [1] turned out to be 469. Also, the inhibition in experiment [1] was -1.7% (inactive); in experiment [3] it was -26.1% (inactive); in experiment [7] it was 14.7% (inactive); in experiment [8] it was 15.2% (inactive). In experiment [2], the inhibition of aggregation is 0% (inactive). For the same molecule, the values for the nuclei count in experiment [2] and in experiment [3] were 108% and 111%, respectively. For the same molecule, the fluorescence slope in experiment [4] was -0.437 (inactive); in experiment [6], 0.00454 (inactive). Moreover, the NADPH fluorescence slope in experiment [5] is -0.000238 (active).
Take `Cc1ccc(NC(=O)CS(=O)CC(=O)NCC2CCCO2)cc1` (centres undefined): the cell count in experiment [1] stood at 515. Also, the inhibition in experiment [1] is 7.1% (inactive); in experiment [3] it was -38.7% (inactive); in experiment [7] it was -20.7% (inactive); in experiment [8], -6.01% (inactive). Further, the inhibition of aggregation in experiment [2] is 17.5% (inactive). The nuclei count in experiment [2] turned out to be 100%; in experiment [3] it was 117%. In addition, the fluorescence slope in experiment [4] is -0.309 (inactive); in experiment [6], 0.00727 (inactive). Further, the NADPH fluorescence slope in experiment [5] is 1.2e-05 (inactive).

The values are drawn from PubChem BioAssay.
